In experiment [1] the test system is Nucleic Acid. The experiment can be described thus: Inhibition of TPA-induced SRE transfected in HEK293 cells treated 1 hr before TPA stimulation measured after 18 hrs by luciferase reporter gene assay. The format is cell-based. The method in brief:
(§1)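 HEK293 cells were grown in DMEM with 10% FBS at 37 °C and 5% CO2. They were transiently transfected with a luciferase reporter (0.1 µg/well); reporters were AP-1 (four TRE consensus copies from GCN4), NF-κB (five responsive-element copies) or SRE. After 24 h, medium went to DMEM with 0.2% FBS. Cells were pretreated 1 h with compound or DMSO, then given TPA 10 ng/mL for 18 h. Firefly luciferase was read from passive-lysis lysates, TPA alone = 100%, in quadruplicate.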

In experiment [2] the target is Signal transducer and activator of transcription 3 (Homo sapiens) (UniProt P40763). Kind of experiment: Inhibition of TPA-induced phosphorylation at Tyr705 of Stat3 in HEK293 whole cell extract at 35.5 uM treated 1 hr before TPA stimulation measured after 18 hrs by immunoblot analysis. The method in brief: (§2)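 HEK293 cells were exposed to compound or DMSO for 1 h, then induced with TPA 10 ng/mL for 18 h. Cells were lysed in RIPA buffer (10 mM Tris-HCl pH 7.5, 1 mM EDTA, 0.1% SDS, 0.1% deoxycholate, protease inhibitor). Whole-cell extracts were immunoblotted for phospho-IκB-α and phospho-Stat3 (Tyr705), with tubulin as loading control.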

Experiment [3] has the same target. Kind of experiment: Inhibition of TPA-induced phosphorylation at Tyr705 of Stat3 in HEK293 whole cell extract at 15.8 uM treated 1 hr before TPA stimulation measured after 18 hrs by immunoblot analysis. The format is cell-based. In short, it runs like this:
as §2

The nature of experiment [4]: Inhibition of protein synthesis in cell-free extract of mouse Krebs2 cells by SDS-PAGE. Type of experiment: functional.
The target in experiment [5] is Signal transducer and activator of transcription 3 (Homo sapiens) (UniProt P40763). The experiment can be described thus: Inhibition of TPA-induced phosphorylation at Tyr705 of Stat3 in HEK293 whole cell extract at 31.6 uM treated 1 hr before TPA stimulation measured after 18 hrs by immunoblot analysis. Type of experiment: cell-based. In short, it runs like this: as §2

Experiment [6] is described as follows: Growth inhibition of human NCI60 cells. The format is functional.
Experiment [7] deals with HEK293. The experiment can be described thus: Inhibition of TPA-induced NF-kappaB transfected in HEK293 cells treated 1 hr before TPA stimulation measured after 18 hrs by luciferase reporter gene assay. Type of experiment: cell-based. In short, it runs like this: as §1
Experiment [8] deals with T1, Inhibitor of nuclear factor kappa-B kinase subunit alpha (Homo sapiens) (UniProt O15111).
T1 sequence (whole entry): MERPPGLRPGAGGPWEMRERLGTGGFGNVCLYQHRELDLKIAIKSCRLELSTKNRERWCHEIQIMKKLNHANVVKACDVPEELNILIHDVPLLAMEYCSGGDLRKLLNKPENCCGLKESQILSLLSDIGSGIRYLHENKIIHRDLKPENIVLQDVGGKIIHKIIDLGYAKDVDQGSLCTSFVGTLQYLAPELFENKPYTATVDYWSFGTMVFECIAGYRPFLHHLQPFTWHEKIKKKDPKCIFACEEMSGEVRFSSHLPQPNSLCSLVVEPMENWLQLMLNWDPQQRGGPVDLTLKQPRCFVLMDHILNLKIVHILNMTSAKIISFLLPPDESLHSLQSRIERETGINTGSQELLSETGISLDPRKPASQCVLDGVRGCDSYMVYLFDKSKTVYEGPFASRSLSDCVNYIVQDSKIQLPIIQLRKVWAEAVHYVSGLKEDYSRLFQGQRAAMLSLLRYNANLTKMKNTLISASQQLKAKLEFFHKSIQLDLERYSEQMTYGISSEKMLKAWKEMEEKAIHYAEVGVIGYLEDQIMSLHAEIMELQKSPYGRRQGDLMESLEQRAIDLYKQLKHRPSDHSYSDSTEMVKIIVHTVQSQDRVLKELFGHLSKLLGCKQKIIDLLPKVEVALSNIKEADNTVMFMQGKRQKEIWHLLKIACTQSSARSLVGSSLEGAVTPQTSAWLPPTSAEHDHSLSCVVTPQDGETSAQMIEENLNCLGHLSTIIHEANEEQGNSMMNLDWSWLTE
Kind of experiment: Inhibition of TPA-induced IkappaBalpha phosphorylation in HEK293 whole cell extract at 35.5 uM treated 1 hr before TPA stimulation measured after 18 hrs by immunoblot analysis. In short, it runs like this:
as §2

The target in experiment [9] is Signal transducer and activator of transcription 3 (Homo sapiens) (UniProt P40763). Kind of experiment: Inhibition of TPA-induced phosphorylation at Tyr705 of Stat3 in HEK293 whole cell extract at 40.8 uM treated 1 hr before TPA stimulation measured after 18 hrs by immunoblot analysis. The format is cell-based. In short, it runs like this: as §2
The target of experiment [10] is T1, Inhibitor of nuclear factor kappa-B kinase subunit alpha (Homo sapiens). Kind of experiment: Inhibition of TPA-induced IkappaBalpha phosphorylation in HEK293 whole cell extract at 71.3 uM treated 1 hr before TPA stimulation measured after 18 hrs by immunoblot analysis. The format is cell-based. The method in brief: as §2
Experiment [11] concerns the target Signal transducer and activator of transcription 3 (Homo sapiens) (UniProt P40763). The experiment can be described thus: Inhibition of TPA-induced phosphorylation at Tyr705 of Stat3 in HEK293 whole cell extract at 71.3 uM treated 1 hr before TPA stimulation measured after 18 hrs by immunoblot analysis. Type of experiment: cell-based. In short, it runs like this:
as §2

For experiment [12] the target is unchanged. Kind of experiment: Inhibition of TPA-induced phosphorylation at Tyr705 of Stat3 in HEK293 whole cell extract at 20.4 uM treated 1 hr before TPA stimulation measured after 18 hrs by immunoblot analysis. Type of experiment: cell-based. The method in brief:
as §2

For experiment [13], the system named is HeLa. Kind of experiment: Inhibition of protein synthesis in human HeLa cells assessed as [35S]methionine incorporation into protein treated for 45 mins before [35S]methionine addition by Whatman paper analysis. The format is functional, cell-based.
For experiment [14], the target named is T1, Inhibitor of nuclear factor kappa-B kinase subunit alpha (Homo sapiens). Kind of experiment: Inhibition of TPA-induced IkappaBalpha phosphorylation in HEK293 whole cell extract at 20.4 uM treated 1 hr before TPA stimulation measured after 18 hrs by immunoblot analysis. The format is cell-based. The method in brief: (§3)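 HEK293 cells grown in DMEM with 10% FBS at 37 °C and 5% CO2. Cells were pretreated with quassinoid or DMSO for 1 h, then stimulated with TPA (10 ng/mL) for 18 h. Whole-cell extracts were made in RIPA buffer (10 mM Tris-HCl pH 7.5, 1 mM EDTA, 0.1% SDS, 0.1% deoxycholate, protease inhibitor). Immunoblots were probed for phospho-IκB-α, with tubulin as loading control.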

For experiment [15] the target is unchanged. The experiment can be described thus: Inhibition of TPA-induced IkappaBalpha phosphorylation in HEK293 whole cell extract at 40.8 uM treated 1 hr before TPA stimulation measured after 18 hrs by immunoblot analysis. The format is cell-based. In short, it runs like this:
as §3

Experiment [16] can be described thus: Growth inhibition of human AP-1 beta-lactamase reporter screening assay cells at 1 uM. The note with it: AP-1 reporter cells.
Experiment [17] has as its target T1, Inhibitor of nuclear factor kappa-B kinase subunit alpha (Homo sapiens). The experiment can be described thus: Inhibition of TPA-induced IkappaBalpha phosphorylation in HEK293 whole cell extract at 31.6 uM treated 1 hr before TPA stimulation measured after 18 hrs by immunoblot analysis. The format is cell-based. The method in brief:
as §2

Experiment [18] has the same target. Kind of experiment: Inhibition of TPA-induced IkappaBalpha phosphorylation in HEK293 whole cell extract at 15.8 uM treated 1 hr before TPA stimulation measured after 18 hrs by immunoblot analysis. Type of experiment: cell-based. The method in brief: as §2

SMILES strings stand for the structures. The source made the active and inactive calls. No cut-off for these calls is given here.

Signal transducer and activator of transcription 3 (Homo sapiens), sequence (P40763 whole entry): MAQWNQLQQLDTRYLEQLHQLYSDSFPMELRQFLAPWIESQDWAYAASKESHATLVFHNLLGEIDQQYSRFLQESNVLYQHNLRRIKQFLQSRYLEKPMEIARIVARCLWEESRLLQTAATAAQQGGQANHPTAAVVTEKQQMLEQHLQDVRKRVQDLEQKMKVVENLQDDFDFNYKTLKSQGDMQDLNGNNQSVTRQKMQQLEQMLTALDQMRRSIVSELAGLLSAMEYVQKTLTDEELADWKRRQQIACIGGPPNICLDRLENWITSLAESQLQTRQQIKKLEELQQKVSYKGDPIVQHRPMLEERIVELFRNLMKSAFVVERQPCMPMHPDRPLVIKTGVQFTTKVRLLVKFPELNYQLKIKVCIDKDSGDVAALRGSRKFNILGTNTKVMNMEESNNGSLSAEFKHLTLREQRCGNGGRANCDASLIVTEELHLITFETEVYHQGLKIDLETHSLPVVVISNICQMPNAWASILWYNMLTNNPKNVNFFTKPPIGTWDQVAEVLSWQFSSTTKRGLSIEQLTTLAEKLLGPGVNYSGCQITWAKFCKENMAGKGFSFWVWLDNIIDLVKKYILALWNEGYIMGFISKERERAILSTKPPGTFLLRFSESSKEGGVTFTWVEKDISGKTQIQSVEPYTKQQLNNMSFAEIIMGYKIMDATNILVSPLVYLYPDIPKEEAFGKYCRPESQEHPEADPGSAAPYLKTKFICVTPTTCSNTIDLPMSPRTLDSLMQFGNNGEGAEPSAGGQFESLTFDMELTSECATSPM

Turning to `CC(C)=CC(=O)O[C@@H]1[C@H]2C(C)=C[C@H](O)[C@@H](O)[C@]2(C)[C@H]2[C@]3(O)OC[C@@]24[C@@H]1OC(=O)C[C@H]4[C@@H](C)[C@H]3O`, the inhibition result in experiment [1] and in experiment [7] was “Dose-dependent effect” throughout. The inhibition result in [2], in [3], in experiment [5], in experiment [9], in [11] and in [12] was “inactive” throughout. Moreover, the IC50 in experiment [4] was found to be 910 nM; in experiment [13], 670 nM. The compound further gave a GI50 in experiment [6] (Homo sapiens, NCI60) of 260 nM. The inhibition entry in experiment [8] and in experiment [10] was “Active” each time.

In the case of `CC[C@](C)(O)C(=O)O[C@H]1C(=O)O[C@@H]2C[C@H]3C(C)=CC(=O)[C@@H](O)[C@]3(C)[C@H]3[C@@]4(O)OC[C@]32[C@@H]1[C@@H](C)[C@H]4O` (stereo in doubt; 4), the inhibition entry in [1] and in experiment [7] was “Dose-dependent effect” each time. The inhibition entry in experiment [2], in [3], in experiment [5], in [9], in [11] and in experiment [12] was “inactive” each time. In addition, the inhibition entry in experiment [14] and in [15] was “Active” in each case.

`CC[C@](C)(O)C(=O)O[C@H]1C(=O)O[C@@H]2C[C@H]3C(C)=CC(=O)[C@@H](O)[C@]3(C)[C@H]3[C@@]4(O)OC[C@]32[C@@H]1[C@@H](C)[C@H]4O` (stereo in doubt; 4) [GLAUCARUBINONE]: the IC50 in [4] is 290 nM; in experiment [13], 270 nM. The compound further gave a GI50 in experiment [6] of 1800 nM. In experiment [16], this compound had an inhibition at 1 µM of less than 25%.

Turning to `CCC(C)C(=O)O[C@H]1C(=O)O[C@@H]2C[C@H]3C(C)=CC(=O)[C@@H](O)[C@]3(C)[C@H]3[C@]4(O)OC[C@]32[C@@H]1[C@@H](C)[C@H]4O` (stereo partly specified) [AILANTHINONE], the inhibition result in experiment [1] and in experiment [7] was “Dose-dependent effect” throughout. Also, the inhibition result in [2], in experiment [3], in experiment [5], in experiment [9], in experiment [11] and in [12] was “inactive” in each case. Further, the inhibition entry in experiment [17] and in experiment [18] was “Active” each time. For the same compound, the IC50 came to 420 nM in experiment [4] and 3.4 nM in [13]. This compound also came in with a GI50 in [6] (Homo sapiens, NCI60) of 31000 nM. In addition, in experiment [16], the inhibition at 1 µM was less than 25%.

For the origin of these results see ChEMBL document CHEMBL1152334, “Quassinoid inhibition of AP-1 function does not correlate with cytotoxicity or protein synthesis inhibition” (J Nat Prod, 2009).
